Assay results taken from ChEMBL document CHEMBL4819066, “Repurposing primaquine as a polyamine conjugate to become an antibiotic adjuvant” (Bioorg Med Chem, 2021).

Legend:
Pseudomonas aeruginosa [1] = assay: Antibacterial activity against Pseudomonas aeruginosa ATCC 27853 assessed as reduction in microbial growth after 18 hrs by resazurin dye based assay; assay type: functional
Method in brief: (§1)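 Bacteria grown overnight at 37 °C in LB, NB or MHB, diluted 40-fold into MHB and grown 1.5-2 h to mid-log phase. Inoculum 5 × 10^5 CFU/mL (final), 2-fold serial dilutions, final range 0.008-32 µg/mL, in duplicate. […] Colistin as positive control, Z'-factor >0.4 for plate QC.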

Escherichia coli = assay: Antibacterial activity against Escherichia coli ATCC 25922 assessed as reduction in microbial growth after 18 hrs by resazurin dye based assay; assay type: functional; method in brief: as §1
Klebsiella pneumoniae = assay: Antibacterial activity against Klebsiella pneumoniae ATCC 700603 assessed as reduction in microbial growth after 18 hrs by resazurin dye based assay; assay type: functional; method in brief: as §1
Acinetobacter baumannii = assay: Antibacterial activity against Acinetobacter baumannii ATCC 19606 assessed as reduction in microbial growth after 18 hrs by resazurin dye based assay; assay type: functional; settings: ATCC 19606 = CIP 70.34 = JCM 6841; method in brief: as §1
Staphylococcus aureus = assay: Antibacterial activity against methicillin-resistant Staphylococcus aureus ATCC 43300 assessed as reduction in microbial growth after 18 hrs by resazurin dye based assay; assay type: functional
Method in brief: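 Overnight culture at 37 °C, diluted 40-fold in MHB and grown 1.5-2 h to mid-log. Inoculum 5 × 10^5 CFU/mL. Two-fold serial dilutions, final 0.008-32 µg/mL, in duplicate. […] Vancomycin served as the Gram-positive standard.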

Cryptococcus neoformans = assay: Antifungal activity against Cryptococcus neoformans ATCC 208821 assessed as reduction in microbial growth after 36 hrs by resazurin dye based assay; assay type: functional
Method in brief: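 Yeast grown 3 days on YPD agar at 30 °C and diluted in YNB broth to 2.5 × 10^3 CFU/mL. Compounds at 0.008-32 µg/mL final, 2-fold dilutions, in duplicate. After 36 h at 35 °C without shaking, resazurin added at 0.006% final for a further 3 h; MIC read as absorbance at OD570-600. Fluconazole as positive control.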

Pseudomonas aeruginosa [2] = assay: Potentiation of doxycycline-induced antibacterial activity against Pseudomonas aeruginosa ATCC 27853 assessed as complete reduction in visible microbial growth after 18 hrs in presence of 4.5 uM doxycycline by two fold serial dilution method; assay type: functional
Method in brief: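 Adjuvant test by broth dilution: inoculum 5 × 10^5 CFU in 200 µL MHB. Two-fold serial dilutions of each derivative were given with doxycycline fixed at 2 µg/mL. After 18 h at 37 °C, the value recorded was the lowest adjuvant concentration giving complete absence of visible growth. Three independent repeats.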

Candida albicans = assay: Antifungal activity against Candida albicans ATCC 90028 assessed as reduction in microbial growth after 36 hrs by absorbance at OD530; settings: ATCC 90028, 36 h

COLISTIN
MIC (Pseudomonas aeruginosa [1]): 0.2 µM | MIC (Escherichia coli): 0.1 µM | MIC (Klebsiella pneumoniae): 0.2 µM | MIC (Acinetobacter baumannii): 0.2 µM

O=C(CCC(=O)NCc1ccccn1)NCCCNCCCCCCCCCCNCCCNC(=O)CCC(=O)NCc1ccccn1
MIC (Staphylococcus aureus): > 35.8 µM | MIC (Pseudomonas aeruginosa [1]): > 35.8 µM | MIC (Escherichia coli): > 35.8 µM | MIC (Klebsiella pneumoniae): > 35.8 µM | MIC (Acinetobacter baumannii): > 35.8 µM | MIC (Cryptococcus neoformans): > 35.8 µM | MIC (Pseudomonas aeruginosa [2]): 559 µM | MIC (Candida albicans): > 35.8 µM

O=C(CCC(=O)Nc1cccc2cccnc12)NCCCNCCCCCCNCCCNC(=O)CCC(=O)Nc1cccc2cccnc12
MIC (Staphylococcus aureus): 17.6 µM | MIC (Pseudomonas aeruginosa [1]): > 35.1 µM | MIC (Escherichia coli): > 35.1 µM | MIC (Klebsiella pneumoniae): > 35.1 µM | MIC (Acinetobacter baumannii): > 35.1 µM | MIC (Cryptococcus neoformans): > 35.1 µM | MIC (Pseudomonas aeruginosa [2]): 100 µM | MIC (Candida albicans): > 35.1 µM

O=C(CCC(=O)Nc1cccc2ncccc12)NCCCNCCCCNCCCNC(=O)CCC(=O)Nc1cccc2ncccc12
MIC (Staphylococcus aureus): > 36.2 µM | MIC (Pseudomonas aeruginosa [1]): > 36.2 µM | MIC (Escherichia coli): > 36.2 µM | MIC (Klebsiella pneumoniae): > 36.2 µM | MIC (Acinetobacter baumannii): > 36.2 µM | MIC (Cryptococcus neoformans): > 36.2 µM | MIC (Pseudomonas aeruginosa [2]): 300 µM | MIC (Candida albicans): > 36.2 µM

O=C(CCC(=O)Nc1cccc2cccnc12)NCCCNCCCCCCCNCCCNC(=O)CCC(=O)Nc1cccc2cccnc12
MIC (Staphylococcus aureus): > 34.6 µM | MIC (Pseudomonas aeruginosa [1]): > 34.6 µM | MIC (Escherichia coli): > 34.6 µM | MIC (Klebsiella pneumoniae): > 34.6 µM | MIC (Acinetobacter baumannii): > 34.6 µM | MIC (Cryptococcus neoformans): > 34.6 µM | MIC (Pseudomonas aeruginosa [2]): 200 µM | MIC (Candida albicans): > 34.6 µM

O=C(CCC(=O)Nc1cccc2cccnc12)NCCCNCCCCCCCCNCCCNC(=O)CCC(=O)Nc1cccc2cccnc12
MIC (Staphylococcus aureus): > 34.1 µM | MIC (Pseudomonas aeruginosa [1]): > 34.1 µM | MIC (Escherichia coli): > 34.1 µM | MIC (Klebsiella pneumoniae): > 34.1 µM | MIC (Acinetobacter baumannii): > 34.1 µM | MIC (Cryptococcus neoformans): > 34.1 µM | MIC (Pseudomonas aeruginosa [2]): 200 µM | MIC (Candida albicans): > 34.1 µM

COc1cc(NC(=O)CCC(=O)NCCCNCCCCCCCNCCCNC(=O)CCC(=O)Nc2cc(OC)cc3cccnc23)c2ncccc2c1
MIC (Staphylococcus aureus): > 32.5 µM | MIC (Pseudomonas aeruginosa [1]): > 32.5 µM | MIC (Escherichia coli): > 32.5 µM | MIC (Klebsiella pneumoniae): > 32.5 µM | MIC (Acinetobacter baumannii): > 32.5 µM | MIC (Cryptococcus neoformans): > 32.5 µM | MIC (Pseudomonas aeruginosa [2]): 300 µM | MIC (Candida albicans): > 32.5 µM

O=C(CCC(=O)NCc1cccnc1)NCCCNCCCCCCCCCCNCCCNC(=O)CCC(=O)NCc1cccnc1
MIC (Staphylococcus aureus): > 35.8 µM | MIC (Pseudomonas aeruginosa [1]): > 35.8 µM | MIC (Escherichia coli): > 35.8 µM | MIC (Klebsiella pneumoniae): > 35.8 µM | MIC (Acinetobacter baumannii): > 35.8 µM | MIC (Cryptococcus neoformans): > 35.8 µM | MIC (Pseudomonas aeruginosa [2]): 559 µM | MIC (Candida albicans): > 35.8 µM

O=C(CCC(=O)NCc1cccnc1)NCCCNCCCCNCCCNC(=O)CCC(=O)NCc1cccnc1
MIC (Staphylococcus aureus): > 39.5 µM | MIC (Pseudomonas aeruginosa [1]): > 39.5 µM | MIC (Escherichia coli): > 39.5 µM | MIC (Klebsiella pneumoniae): > 39.5 µM | MIC (Acinetobacter baumannii): > 39.5 µM | MIC (Cryptococcus neoformans): > 39.5 µM | MIC (Pseudomonas aeruginosa [2]): 617 µM | MIC (Candida albicans): > 39.5 µM

C[C@H]1c2cccc(O)c2C(=O)C2=C(O)[C@]3(O)C(=O)C(C(N)=O)=C(O)[C@@H](N(C)C)[C@@H]3[C@@H](O)[C@@H]21 [DOXYCYCLINE]
MIC (Pseudomonas aeruginosa [1]): > 45 µM

O=C(CCC(=O)Nc1ccc2ccccc2n1)NCCCNCCCCNCCCNC(=O)CCC(=O)Nc1ccc2ccccc2n1
MIC (Staphylococcus aureus): > 36.2 µM | MIC (Pseudomonas aeruginosa [1]): > 36.2 µM | MIC (Escherichia coli): > 36.2 µM | MIC (Klebsiella pneumoniae): > 36.2 µM | MIC (Acinetobacter baumannii): > 36.2 µM | MIC (Cryptococcus neoformans): > 36.2 µM | MIC (Pseudomonas aeruginosa [2]): 566 µM | MIC (Candida albicans): > 36.2 µM

COc1cc(NC(=O)CCC(=O)NCCCNCCCCCCNCCCNC(=O)CCC(=O)Nc2cc(OC)cc3cccnc23)c2ncccc2c1
MIC (Staphylococcus aureus): > 33 µM | MIC (Pseudomonas aeruginosa [1]): > 33 µM | MIC (Escherichia coli): > 33 µM | MIC (Klebsiella pneumoniae): > 33 µM | MIC (Acinetobacter baumannii): > 33 µM | MIC (Cryptococcus neoformans): > 33 µM | MIC (Pseudomonas aeruginosa [2]): 300 µM | MIC (Candida albicans): > 33 µM

O=C(CCC(=O)Nc1cccc2cccnc12)NCCCNCCCCNCCCNC(=O)CCC(=O)Nc1cccc2cccnc12
MIC (Staphylococcus aureus): > 36.2 µM | MIC (Pseudomonas aeruginosa [1]): > 36.2 µM | MIC (Escherichia coli): > 36.2 µM | MIC (Klebsiella pneumoniae): > 36.2 µM | MIC (Acinetobacter baumannii): > 36.2 µM | MIC (Cryptococcus neoformans): > 36.2 µM | MIC (Pseudomonas aeruginosa [2]): 566 µM | MIC (Candida albicans): > 36.2 µM

O=C(CCC(=O)Nc1ccc2ncccc2c1)NCCCNCCCCNCCCNC(=O)CCC(=O)Nc1ccc2ncccc2c1
MIC (Staphylococcus aureus): > 36.2 µM | MIC (Pseudomonas aeruginosa [1]): > 36.2 µM | MIC (Escherichia coli): > 36.2 µM | MIC (Klebsiella pneumoniae): > 36.2 µM | MIC (Acinetobacter baumannii): > 36.2 µM | MIC (Cryptococcus neoformans): > 36.2 µM | MIC (Pseudomonas aeruginosa [2]): 566 µM | MIC (Candida albicans): > 36.2 µM

O=C(CCC(=O)NCc1ccccn1)NCCCNCCCCNCCCNC(=O)CCC(=O)NCc1ccccn1
MIC (Staphylococcus aureus): > 39.5 µM | MIC (Pseudomonas aeruginosa [1]): > 39.5 µM | MIC (Escherichia coli): > 39.5 µM | MIC (Klebsiella pneumoniae): > 39.5 µM | MIC (Acinetobacter baumannii): > 39.5 µM | MIC (Cryptococcus neoformans): > 39.5 µM | MIC (Pseudomonas aeruginosa [2]): 617 µM | MIC (Candida albicans): > 39.5 µM

COc1cc(NC(=O)CCC(=O)NCCCNCCCCCCCCCCNCCCNC(=O)CCC(=O)Nc2cc(OC)cc3cccnc23)c2ncccc2c1
MIC (Staphylococcus aureus): 3.9 µM | MIC (Pseudomonas aeruginosa [1]): > 31.2 µM | MIC (Escherichia coli): > 31.2 µM | MIC (Klebsiella pneumoniae): > 31.2 µM | MIC (Acinetobacter baumannii): > 31.2 µM | MIC (Cryptococcus neoformans): > 31.2 µM | MIC (Pseudomonas aeruginosa [2]): 300 µM | MIC (Candida albicans): > 31.2 µM

O=C(CCC(=O)Nc1ccc2ccccc2n1)NCCCNCCCCCCCCCCNCCCNC(=O)CCC(=O)Nc1ccc2ccccc2n1
MIC (Staphylococcus aureus): > 33.1 µM | MIC (Pseudomonas aeruginosa [1]): > 33.1 µM | MIC (Escherichia coli): > 33.1 µM | MIC (Klebsiella pneumoniae): > 33.1 µM | MIC (Acinetobacter baumannii): > 33.1 µM | MIC (Cryptococcus neoformans): > 33.1 µM | MIC (Pseudomonas aeruginosa [2]): 517 µM | MIC (Candida albicans): > 33.1 µM

OC(Cn1cncn1)(Cn1cncn1)c1ccc(F)cc1F [FLUCONAZOLE]
MIC (Cryptococcus neoformans): 26 µM | MIC (Candida albicans): 0.4 µM

CN[C@H](CC(C)C)C(=O)N[C@H]1C(=O)N[C@@H](CC(N)=O)C(=O)N[C@H]2C(=O)N[C@H]3C(=O)N[C@H](C(=O)N[C@H](C(=O)O)c4cc(O)cc(O)c4-c4cc3ccc4O)[C@H](O)c3ccc(c(Cl)c3)Oc3cc2cc(c3O[C@@H]2O[C@H](CO)[C@@H](O)[C@H](O)[C@H]2O[C@H]2C[C@](C)(N)[C@H](O)[C@H](C)O2)Oc2ccc(cc2Cl)[C@H]1O [VANCOMYCIN]
MIC (Staphylococcus aureus): 0.7 µM

O=C(CCC(=O)Nc1ccc2ncccc2c1)NCCCNCCCCCCCCCCNCCCNC(=O)CCC(=O)Nc1ccc2ncccc2c1
MIC (Staphylococcus aureus): > 33.1 µM | MIC (Pseudomonas aeruginosa [1]): > 33.1 µM | MIC (Escherichia coli): > 33.1 µM | MIC (Klebsiella pneumoniae): > 33.1 µM | MIC (Acinetobacter baumannii): > 33.1 µM | MIC (Cryptococcus neoformans): > 33.1 µM | MIC (Pseudomonas aeruginosa [2]): 517 µM | MIC (Candida albicans): > 33.1 µM

COc1cc(NC(=O)CCC(=O)NCCCNCCCCNCCCNC(=O)CCC(=O)Nc2cc(OC)cc3cccnc23)c2ncccc2c1
MIC (Staphylococcus aureus): > 33.9 µM | MIC (Pseudomonas aeruginosa [1]): > 33.9 µM | MIC (Escherichia coli): > 33.9 µM | MIC (Klebsiella pneumoniae): > 33.9 µM | MIC (Acinetobacter baumannii): > 33.9 µM | MIC (Cryptococcus neoformans): > 33.9 µM | MIC (Pseudomonas aeruginosa [2]): 200 µM | MIC (Candida albicans): > 33.9 µM

O=C(CCC(=O)Nc1cccc2ncccc12)NCCCNCCCCCCCCCCNCCCNC(=O)CCC(=O)Nc1cccc2ncccc12
MIC (Staphylococcus aureus): > 33.1 µM | MIC (Pseudomonas aeruginosa [1]): > 33.1 µM | MIC (Escherichia coli): > 33.1 µM | MIC (Klebsiella pneumoniae): > 33.1 µM | MIC (Acinetobacter baumannii): > 33.1 µM | MIC (Cryptococcus neoformans): > 33.1 µM | MIC (Pseudomonas aeruginosa [2]): 517 µM | MIC (Candida albicans): > 33.1 µM

COc1cc(NC(=O)CCC(=O)NCCCNCCCCCCCCNCCCNC(=O)CCC(=O)Nc2cc(OC)cc3cccnc23)c2ncccc2c1
MIC (Staphylococcus aureus): > 32 µM | MIC (Pseudomonas aeruginosa [1]): > 32 µM | MIC (Escherichia coli): > 32 µM | MIC (Klebsiella pneumoniae): > 32 µM | MIC (Acinetobacter baumannii): > 32 µM | MIC (Cryptococcus neoformans): > 32 µM | MIC (Pseudomonas aeruginosa [2]): 300 µM | MIC (Candida albicans): > 32 µM
